ChEMBL document CHEMBL2021852 (ACS Med Chem Lett, 2011)

Key:
[1] = Clearance in rat at […], iv; type: ADME, organism-based; design: dose 1.5 mg/kg, route intravenous; settings: in vivo
[2] = Volume of distribution at steady state in rat at […], iv and 8.2 mg/kg, po; type: ADME, organism-based; settings: in vivo, read-out: Vdss
[3] = Half life in cynomolgus monkey at 1 mg/kg, iv; type: ADME, organism-based, Macaca fascicularis; design: dose 1 mg/kg, route intravenous; settings: in vivo
Method in brief: (§1)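 Compounds were dosed as fumarate salts in separate intravenous and oral arms. Oral AUC(0–t), IV half-life, IV clearance, Vss and oral bioavailability (F) were derived from the plasma levels.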

[4] = Oral bioavailability in cynomolgus monkey at 2 mg/kg; type: ADME, organism-based, Macaca fascicularis; settings: in vivo; method in brief: as §1
[5] = Oral bioavailability in rat at 8.2 mg/kg; type: ADME, organism-based; settings: in vivo; method in brief: as §1
[6] = AUC (0 to t) in cynomolgus monkey at 2 mg/kg, po; type: ADME, organism-based, Macaca fascicularis; design: dose 2 mg/kg, route oral; settings: plasma; method in brief: as §1
[7] = Clearance in cynomolgus monkey at 1 mg/kg, iv; type: ADME, organism-based, Macaca fascicularis; design: dose 1 mg/kg, route intravenous; settings: in vivo; method in brief: as §1
[8] = Volume of distribution at steady state in cynomolgus monkey at 1 mg/kg, iv and 2 mg/kg, po; type: ADME, organism-based, Macaca fascicularis; settings: in vivo, read-out: Vdss; method in brief: as §1
[9] = AUC (0 to t) in rat at 8.2 mg/kg, po; type: ADME, organism-based; design: dose 8.2 mg/kg, route oral; settings: plasma; method in brief: as §1
[10] = Half life in rat at […], iv; type: ADME, organism-based; design: dose 1.5 mg/kg, route intravenous; settings: in vivo
[11] = target: T1, Renin (Homo sapiens, UniProt P00797); assay: Inhibition of renin in human plasma assessed as formation of angiotensin1 product after 90 mins by competitive radioimmunoassay
T1 sequence (P00797 whole entry): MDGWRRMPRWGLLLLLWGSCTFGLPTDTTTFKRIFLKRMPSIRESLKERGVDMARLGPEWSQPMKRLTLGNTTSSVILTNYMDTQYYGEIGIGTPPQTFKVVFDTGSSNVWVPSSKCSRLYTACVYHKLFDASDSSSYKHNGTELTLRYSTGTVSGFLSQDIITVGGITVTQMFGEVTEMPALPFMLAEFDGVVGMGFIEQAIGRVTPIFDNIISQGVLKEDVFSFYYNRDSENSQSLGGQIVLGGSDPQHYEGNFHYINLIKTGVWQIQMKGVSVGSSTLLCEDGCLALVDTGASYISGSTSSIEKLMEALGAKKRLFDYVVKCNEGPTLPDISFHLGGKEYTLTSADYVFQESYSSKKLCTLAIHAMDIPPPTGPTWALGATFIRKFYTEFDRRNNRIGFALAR
Method in brief: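 IC50 for renin inhibition determined in the presence of human plasma; each value is the average of at least two replicates.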

[12] = target: T1, Renin; assay: Inhibition of human recombinant renin using DABCYL-gamma-Abu-Ile-His-Pro-Phe-His-Leu-Val-Ile-His-Thr-EDANS as substrate for 60 mins by fluorimetry
Method in brief: (§2)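 Purified recombinant human renin measured in buffer; each value is the average of at least two replicates.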

[13] = Volume of distribution at steady state in rat at 2 mg/kg, iv and 10 mg/kg, po; type: ADME, organism-based; settings: in vivo, read-out: Vdss; method in brief: as §1
[14] = Oral bioavailability in dog at 1 mg/kg; type: ADME, organism-based, Canis lupus familiaris; settings: in vivo; method in brief: as §1
[15] = Volume of distribution at steady state in dog at 0.5 mg/kg, iv and 1 mg/kg, po; type: ADME, organism-based, Canis lupus familiaris; settings: in vivo, read-out: Vdss; method in brief: as §1
[16] = AUC (0 to t) in dog at 1 mg/kg, po; type: ADME, organism-based, Canis lupus familiaris; design: dose 1 mg/kg, route oral; settings: plasma; method in brief: as §1
[17] = Clearance in rat at 2 mg/kg, iv; type: ADME, organism-based; design: dose 2 mg/kg, route intravenous; settings: in vivo; method in brief: as §1
[18] = Clearance in dog at 0.5 mg/kg, iv; type: ADME, organism-based, Canis lupus familiaris; design: dose 0.5 mg/kg, route intravenous; settings: in vivo; method in brief: as §1
[19] = Half life in dog at 0.5 mg/kg, iv; type: ADME, organism-based, Canis lupus familiaris; design: dose 0.5 mg/kg, route intravenous; settings: in vivo; method in brief: as §1
[20] = Half life in rat at 2 mg/kg, iv; type: ADME, organism-based; design: dose 2 mg/kg, route intravenous; settings: in vivo; method in brief: as §1
[21] = target: Cytochrome P450 3A4 (Homo sapiens, UniProt P08684); assay: Inhibition of CYP3A4 using testosterone as substrate in human liver microsome for 20 mins by HPLC analysis; type: ADME, microsomes
Chain of Cytochrome P450 3A4 (P08684 whole entry): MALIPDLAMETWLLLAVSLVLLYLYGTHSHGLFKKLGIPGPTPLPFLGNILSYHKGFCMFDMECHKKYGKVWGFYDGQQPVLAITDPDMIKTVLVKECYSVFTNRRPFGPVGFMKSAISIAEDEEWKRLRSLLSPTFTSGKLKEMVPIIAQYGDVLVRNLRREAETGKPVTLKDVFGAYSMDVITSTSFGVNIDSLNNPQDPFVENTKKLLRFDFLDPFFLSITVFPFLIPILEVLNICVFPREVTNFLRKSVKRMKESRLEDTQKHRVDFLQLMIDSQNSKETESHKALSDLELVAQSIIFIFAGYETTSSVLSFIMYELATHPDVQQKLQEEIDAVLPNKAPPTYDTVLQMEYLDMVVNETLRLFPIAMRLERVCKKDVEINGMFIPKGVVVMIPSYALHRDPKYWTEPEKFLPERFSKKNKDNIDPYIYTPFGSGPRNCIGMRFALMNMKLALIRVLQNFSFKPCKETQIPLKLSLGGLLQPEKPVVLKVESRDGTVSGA
Method in brief: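 CYP3A4 inhibition measured in human liver microsomes; IC50 is the average of at least two replicates.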

[22] = target: T1, Renin; assay: Inhibition of human recombinant renin using H-Asp-Arg-Val-Tyr-Ile-His-Pro-Phe-His-Leu-Val-Ile-His-Asn-OH as substrate assessed as formation of angiotensin1 product after 2 hrs by competive radioimmunoassay; method in brief: as §2
[23] = Volume of distribution at steady state in rat at 1.6 mg/kg, iv and 8 mg/kg, po; type: ADME, organism-based; settings: in vivo, read-out: Vdss; method in brief: as §1
[24] = Clearance in rat at 1.6 mg/kg, iv; type: ADME, organism-based; design: dose 1.6 mg/kg, route intravenous; settings: in vivo; method in brief: as §1
[25] = Oral bioavailability in cynomolgus monkey at 1 mg/kg; type: ADME, organism-based, Macaca fascicularis; settings: in vivo; method in brief: as §1
[26] = Oral bioavailability in rat at 8 mg/kg; type: ADME, organism-based; settings: in vivo
Method in brief: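 Rats given compound as the fumarate salt, intravenously and by mouth in separate arms. Oral AUC(0–t), IV half-life, IV clearance, Vss and F were tabulated. The oral dose was 8.0 mg/kg, paired with an IV dose of 1.6 mg/kg.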

[27] = AUC (0 to t) in rat at 8 mg/kg, po; type: ADME, organism-based; design: dose 8 mg/kg, route oral; settings: plasma; method in brief: as §1
[28] = AUC (0 to t) in cynomolgus monkey at 1 mg/kg, po; type: ADME, organism-based, Macaca fascicularis; design: dose 1 mg/kg, route oral; settings: plasma; method in brief: as §1
[29] = Half life in rat at 1.6 mg/kg, iv; type: ADME, organism-based; design: dose 1.6 mg/kg, route intravenous; settings: in vivo; method in brief: as §1
[30] = Volume of distribution at steady state in cynomolgus monkey at 1 mg/kg, iv and 1 mg/kg, po; type: ADME, organism-based, Macaca fascicularis; settings: in vivo, read-out: Vdss; method in brief: as §1

CNC[C@H](C[C@H]1CCCOC1)NC(=O)N1CCC[C@@H]([C@@H](OCCNC(=O)OC)c2cccc(Cl)c2)C1.O=C(O)/C=C/C(=O)O
clearance [1]: 48 mL/min/kg | Vd [2]: 39 L/kg | half-life [3]: 14 h | bioavailability [4]: 5.3% | bioavailability [5]: 7.5% | AUC(0-t) [6]: 172 ng·h/mL | clearance [7]: 9.5 mL/min/kg | Vd [8]: 5 L/kg | AUC(0-t) [9]: 167 ng·h/mL | half-life [10]: 18.3 h

CNC[C@H](CC1CCCCC1)NC(=O)N1CCC[C@@H]([C@@](O)(CCCCOC)c2cccc(Cl)c2F)C1
IC50 [11]: 9.4 nM | IC50 [12]: 0.73 nM

CN[C@H](CNC(=O)N1CCC[C@@H]([C@@H](OCCNC(=O)OC)c2cccc(Cl)c2)C1)C[C@H]1CCCOC1.O=C(O)/C=C/C(=O)O
Vd [13]: 38 L/kg | bioavailability [14]: 41% | Vd [15]: 4 L/kg | half-life [3]: 12.3 h | bioavailability [4]: 18% | AUC(0-t) [16]: 484 ng·h/mL | clearance [17]: 128 mL/min/kg | clearance [18]: 12.9 mL/min/kg | half-life [19]: 9.9 h | AUC(0-t) [6]: 404 ng·h/mL | clearance [7]: 29.6 mL/min/kg | Vd [8]: 4.7 L/kg | half-life [20]: 7.3 h

CNC[C@@H](NC(=O)N1CCC[C@@H]([C@@H](OCCNC(=O)OC)c2cccc(Cl)c2)C1)[C@@H](O)C1CCCCC1
IC50 [11]: 1.06 nM | IC50 [21]: 7100 nM | IC50 [22]: 0.15 nM | IC50 [12]: 0.33 nM

CNC[C@H](C[C@@H]1CCCOC1)NC(=O)N1CCC[C@@H]([C@@H](OCCNC(=O)OC)c2cccc(Cl)c2)C1
IC50 [11]: 4.5 nM | IC50 [22]: 2.7 nM | IC50 [12]: 5.5 nM

COCCCC[C@@](O)(c1cccc(Cl)c1F)[C@@H]1CCCN(C(=O)NC[C@@H](N)CC2CCCCC2)C1
IC50 [11]: 69 nM | IC50 [21]: 2910 nM | IC50 [22]: 0.27 nM | IC50 [12]: 2.2 nM

CNC[C@H](CC1CCCCC1)NC(=O)N1CCC[C@@H]([C@@H](OCCNC(=O)OC)c2cccc(Cl)c2)C1.O=C(O)/C=C/C(=O)O
Vd [23]: 19 L/kg | clearance [24]: 36 mL/min/kg | half-life [3]: 23.3 h | bioavailability [25]: 9.9% | bioavailability [26]: 9.4% | AUC(0-t) [27]: 301 ng·h/mL | AUC(0-t) [28]: 130 ng·h/mL | half-life [29]: 16.2 h | Vd [30]: 9.8 L/kg
